Screens: PubChem BioAssay, several laboratories
An excerpt weighted towards active compounds, which were near 1.8% of everything screened.
Autophagy HCS: modulators of autophagy | MEF GFP-LC3 puncta imaging; test concentration mostly 10 µM | calls only at 10 µM (by protocol) | hit rate 0.98% among 190,000;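 active = percentage of spot-positive cells more than 3 SD above its plate mean, without a fluorescence outlier flag or 80% toxicity; inconclusive = no clear call, values can overlap the other calls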;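 note: spot-positive cell cutoff set from DMSO-treated cells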
TNAP inh noacc: blocks human TNAP activity with no phosphate acceptor present. hit rate 0.26% among 200,000. inhibition, % at 20 µM. AID 1012. purified TNAP, CDP-star luminescence, 30 min. P05186;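 active = tissue-nonspecific alkaline phosphatase inhibition above about 50% at 20 µM in the single-dose screen, limit read from the data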;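 note: 0% = DMSO negative control and 100% = EDTA positive control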
Ins promoter up: MIN6 insulin promoter up-regulation; AID 1625; hit rate 0.3% among 190,000; z-score at 5 µM; MIN6 insulin promoter-GFP reporter, high-content imaging; active compounds read high;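 active = z-score above 3 at 5 µM with at least 500 cells counted in the well; inconclusive = wells under 500 cells, flagged as cytotoxic or low count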
p47phox inh: p47phox (human) inhibition. P14598. p47phox/p22phox peptide binding, fluorescence polarization, 2 h. inhibition, % at 24.7 µM. hit rate 0.53% among 220,000;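 active = inhibition above about 30%, limit read from the data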;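 note: 0% = p47phox with labelled peptide and 100% = labelled peptide alone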
Target sequence (P14598 whole entry, looked up): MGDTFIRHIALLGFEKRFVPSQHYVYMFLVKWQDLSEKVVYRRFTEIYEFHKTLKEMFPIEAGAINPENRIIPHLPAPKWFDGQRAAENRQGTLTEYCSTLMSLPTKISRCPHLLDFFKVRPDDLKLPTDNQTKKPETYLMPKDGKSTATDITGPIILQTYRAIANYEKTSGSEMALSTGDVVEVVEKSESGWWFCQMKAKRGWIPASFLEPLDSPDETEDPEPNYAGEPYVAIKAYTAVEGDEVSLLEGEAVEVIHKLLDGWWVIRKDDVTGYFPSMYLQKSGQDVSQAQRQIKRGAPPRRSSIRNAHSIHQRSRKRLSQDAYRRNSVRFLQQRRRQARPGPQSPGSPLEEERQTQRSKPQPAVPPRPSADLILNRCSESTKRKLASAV
TNAP inh hiacc: inhibitors of human TNAP at high phosphate acceptor concentration; hit rate 0.03% among 200,000; inhibition, % at 20 µM; P05186; purified TNAP, CDP-star luminescence, 1 M DEA;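 active = over 50% inhibition of tissue-nonspecific alkaline phosphatase at 20 µM in the single-dose screen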;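 note: plate controls were DMSO wells for no effect and EDTA-quenched wells as full inhibition for full effect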
TNAP act hi DEA: increases human TNAP activity under high phosphate acceptor concentration. P05186. purified TNAP, CDP-star luminescence, 1 M DEA, 30 min; active compounds read high; 0 = EDTA background, 1 = DMSO-only activity. activation factor at 20 µM. 200,000 tested, under 10 active;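 active = activation factor at least 2 at 20 µM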
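Test system – human TNAP · Doses – 20 µM single point · Incubation – 30 min, room temperature · Signal – luminescent substrate turnover signal · Read-out basis – activation factor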
* hit, by the source's call.

What do the screens show for `COc1cc(/C=C/c2sc3ccccc3[n+]2CCCS(=O)(=O)[O-])ccc1O`?
Autophagy HCS: inactive; TNAP inh noacc: 55*; Ins promoter up: -0.26; p47phox inh: -261; TNAP inh hiacc: 57*; TNAP act hi DEA: 0.4

Results for COc1ccc(-c2[nH]ncc2CNC(C)CCn2cccn2)c(F)c1 (stereo unspecified) ?
Autophagy HCS: inactive; TNAP inh noacc: 72*; Ins promoter up: -0.34; p47phox inh: 11; TNAP inh hiacc: -4; TNAP act hi DEA: 1

What do the screens show for `COc1ccc(C2CC(c3cccs3)=NN2c2ccc(C=O)cc2)cc1` (stereo unspecified)?
Autophagy HCS: active; TNAP inh noacc: -9; Ins promoter up: -0.6; p47phox inh: -148; TNAP inh hiacc: -4; TNAP act hi DEA: 1

What do the screens show for `O=C(NCc1ccccc1)c1noc2c1CCCCC2`?
Autophagy HCS: active; TNAP inh noacc: -5; Ins promoter up: 0.22; p47phox inh: -9; TNAP inh hiacc: -5; TNAP act hi DEA: 1.1

How did C=CCc1ccc(OCCCCNC2CCCC2)c(OC)c1 do in these assays?
Autophagy HCS: inactive; TNAP inh noacc: -15; Ins promoter up: 0.38; p47phox inh: 4; TNAP inh hiacc: -6; TNAP act hi DEA: 1.1

What do the screens show for `CCN(CC)CCCNc1nc2cc(OC)c(OC)cc2c2nc(-c3ccccc3)nn12`?
Autophagy HCS: active; TNAP inh noacc: -5; Ins promoter up: -3.8; p47phox inh: -34; TNAP inh hiacc: -3; TNAP act hi DEA: 1

What do the screens show for `Cc1cc(C(=O)N=Nc2c(O)n(C(C)C)c3ccccc23)n[nH]1`?
Autophagy HCS: inactive; TNAP inh noacc: -37; Ins promoter up: -1.4; p47phox inh: 2; TNAP inh hiacc: 5; TNAP act hi DEA: 0.9

Results for NC(=S)Nc1nc2ccccc2[nH]c1=O ?
Autophagy HCS: inactive; TNAP inh noacc: 71*; p47phox inh: -18; TNAP inh hiacc: 16; TNAP act hi DEA: 0.8

Results for CCCCN1CCc2c([nH]c3c(C)cccc23)C1=O ?
Autophagy HCS: inactive; TNAP inh noacc: 9; Ins promoter up: 0.86; p47phox inh: 9; TNAP inh hiacc: -4; TNAP act hi DEA: 1

What do the screens show for `CC1=NCCN1S(=O)(=O)c1ccccc1[N+](=O)[O-]`?
Autophagy HCS: inactive; TNAP inh noacc: -3; Ins promoter up: -0.17; p47phox inh: 1; TNAP inh hiacc: 1; TNAP act hi DEA: 1

How did CCCCOc1ccc(-c2nnn(CC(=O)NCc3ccco3)n2)cc1 do in these assays?
Autophagy HCS: active; TNAP inh noacc: -13; Ins promoter up: -1.4; p47phox inh: 0; TNAP inh hiacc: -9; TNAP act hi DEA: 1.1

How did O=C(OCC(=O)N1CCCC1)c1ccccc1OCc1ccccc1 do in these assays?
Autophagy HCS: inactive; TNAP inh noacc: -12; p47phox inh: -3; TNAP inh hiacc: -5; TNAP act hi DEA: 1

How did O=C(COc1ccc(S(=O)(=O)N2CCCCC2)cc1)NCc1cccnc1 do in these assays?
Autophagy HCS: inactive; TNAP inh noacc: -19; Ins promoter up: 0.4; p47phox inh: 35*; TNAP inh hiacc: -2; TNAP act hi DEA: 1

What do the screens show for `CC(C)c1ccc(S(=O)(=O)/N=C2/C=C(Sc3ncn[nH]3)C(=O)c3ccccc32)cc1`?
Autophagy HCS: inactive; TNAP inh noacc: 45; Ins promoter up: 1.3; p47phox inh: 50*; TNAP inh hiacc: 9; TNAP act hi DEA: 0.9

What do the screens show for `Cc1c(C(=O)Nc2ccc(F)cc2)cn2c(nc3ccccc32)c1C#N`?
Ins promoter up: -0.14; p47phox inh: -14

What do the screens show for `Cc1cc(C)nc(NC(=O)CSc2nc3ccccc3o2)n1`?
Autophagy HCS: inactive; TNAP inh noacc: -13; Ins promoter up: 0.49; p47phox inh: 42*; TNAP inh hiacc: -2; TNAP act hi DEA: 1

How did Cc1ccc(N(CN2CCCC2=O)C(=O)c2ccccc2)cc1 do in these assays?
Autophagy HCS: inactive; TNAP inh noacc: -13; Ins promoter up: 0.4; p47phox inh: -10; TNAP inh hiacc: -6; TNAP act hi DEA: 1.1

Results for OC(c1ccccn1)c1c[nH]c2ccccc12 (stereo unspecified) ?
TNAP inh noacc: -7; Ins promoter up: 0.1; p47phox inh: 35*; TNAP inh hiacc: -1; TNAP act hi DEA: 1

Results for CCn1cc(C(=O)Nc2ccc(OC)c(S(=O)(=O)N3CCCCC3)c2)c(=O)c2ccc(C)nc21 ?
Autophagy HCS: inactive; TNAP inh noacc: -12; Ins promoter up: 0.35; p47phox inh: 13; TNAP inh hiacc: 1; TNAP act hi DEA: 1

How did COc1ccc(-c2cc3ccccc3oc2=O)cc1NC(=O)c1ccc(Br)o1 do in these assays?
Autophagy HCS: inactive; TNAP inh noacc: -12; Ins promoter up: -1.3; p47phox inh: 41*; TNAP inh hiacc: -5; TNAP act hi DEA: 1

What do the screens show for `COc1cccc(C(=O)Nc2ccccc2C(=O)N2CCCC2)c1`?
Autophagy HCS: inactive; TNAP inh noacc: -8; Ins promoter up: 3.3*; p47phox inh: -16; TNAP inh hiacc: -1; TNAP act hi DEA: 1

What do the screens show for `Cc1cc2nnc(SCC(=O)N3CCCCC3)n2c(N)n1`?
Autophagy HCS: inactive; TNAP inh noacc: -2; Ins promoter up: 0.52; p47phox inh: -24; TNAP inh hiacc: -2; TNAP act hi DEA: 1

Results for CN(C)c1ccc(/C=C2\N=C(c3ccc(Cl)c([N+](=O)[O-])c3)NC2=O)cc1 ?
Autophagy HCS: inactive; TNAP inh noacc: 50*; TNAP inh hiacc: 45; TNAP act hi DEA: 0.6

Results for O=C(CCS(=O)(=O)Cc1ccccc1F)NCc1ccccc1Cl ?
Autophagy HCS: inactive; TNAP inh noacc: -10; Ins promoter up: 0.48; p47phox inh: 1; TNAP inh hiacc: -6; TNAP act hi DEA: 1.1

Results for COc1ccc(-c2nc(SC)n(C(=O)c3ccco3)n2)cc1 ?
Autophagy HCS: inactive; TNAP inh noacc: 52*; Ins promoter up: -0.11; p47phox inh: -16; TNAP inh hiacc: -7; TNAP act hi DEA: 1.1

Results for CCN(CC(=O)Nc1cc(Cl)ccc1C)c1ncnc2sc(C)c(C)c12 ?
Autophagy HCS: inactive; TNAP inh noacc: -8; Ins promoter up: -0.6; p47phox inh: -20; TNAP inh hiacc: -6; TNAP act hi DEA: 1.1

What do the screens show for `COc1ccc(C(=O)N/N=C/c2sc(N3CCOCC3)nc2-c2ccccc2)cc1OC`?
Autophagy HCS: inactive; TNAP inh noacc: -4; Ins promoter up: -1.9; p47phox inh: -31; TNAP inh hiacc: -1; TNAP act hi DEA: 1

What do the screens show for `CN1CCN(C2=C(Cl)C(=O)N(C3CCCCC3)C2=O)CC1`?
Autophagy HCS: inactive; TNAP inh noacc: -4; Ins promoter up: -0.86; p47phox inh: -3; TNAP inh hiacc: 1; TNAP act hi DEA: 1

How did O=Nc1c(O)n(Cc2ccc(Cl)c(Cl)c2)c2ccccc12 do in these assays?
Autophagy HCS: inactive; TNAP inh noacc: 0; Ins promoter up: -0.14; p47phox inh: -19; TNAP inh hiacc: -5; TNAP act hi DEA: 1.1
